Experimental data from ChEMBL document CHEMBL1136482, “Substituted azoloquinolines and -quinazolines as new potent farnesyl protein transferase inhibitors” (Bioorg Med Chem Lett, 2003).
Activity calls are given as the source filed them. The calls are words filed in the database; no cut-off is given here.

What was measured:
[1] = target: T1, Protein farnesyltransferase (Homo sapiens, UniProt P49354+P49356); assay: Inhibition of [3H]FPP incorporation into biotinylated laminB peptide by farnesyl transferase 0.1 uM; assay type: protein-complex assay
Procedure, shortened: (§1)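 Isolated FPT enzyme assay measuring incorporation of [3H]-farnesylpyrophosphate into biotinylated laminB peptide. IC50 is the concentration giving 50% reduction of incorporation. Some entries are given as percent inhibition at a single concentration.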

NIH3T3 [2] = assay: T24H-ras-transformed NIH3T3 cell proliferation; assay type: functional, cell-based, Mus musculus
[3] = target: T1, Protein farnesyltransferase; assay: Inhibition of [3H]FPP incorporation into biotinylated laminB peptide by farnesyl transferase; assay type: protein-complex assay; procedure, shortened: as §1
[4] = target: T2, Geranylgeranyl transferase type I (Homo sapiens, UniProt P49354+P53609); assay: Inhibition of Geranylgeranylprotein transferase-I catalyzed incorporation of [3H]GGPP into biotinYRASNRSCAIL peptide; assay type: protein-complex assay
NIH3T3 [5] = assay: (§2) In vivo inhibition of T24H-ras NIH3T3 tumor growth in mice; assay type: functional, Mus musculus
NIH3T3 [6] = assay: In vivo inhibition of T24H-ras NIH3T3 tumor growth in mice (Not significant); assay type: functional, organism-based; conditions: Mus musculus
Homo sapiens = species on record: Homo sapiens; assay: Compound tested for metabolism and expressed as percentage of parent drug remaining after 120 min incubation with human liver microsomes.; assay type: functional, organism-based
NIH3T3 [7] = assay: as §2; assay type: functional, Mus musculus; remark: listed apart in the source
Procedure, shortened: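 Mice were inoculated with T24 NIH 3T3 cells. Dosing at 25 mg/kg was oral, once daily, starting 2 days after tumour inoculation. Tumour growth was assessed 17 days after administration and is reported as percentage inhibition of tumour weight.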

[8] = target: T1, Protein farnesyltransferase; assay: Inhibition of [3H]FPP incorporation into biotinylated laminB peptide by farnesyl transferase at 0.1 uM; assay type: protein-complex assay; procedure, shortened: as §1
[9] = target: T2, Geranylgeranyl transferase type I; assay: Inhibition of Geranylgeranylprotein transferase-I catalyzed incorporation of [3H]GGPP into biotinYRASNRSCAIL peptide at 10 uM; assay type: protein-complex assay

| SMILES | IC50 (NIH3T3 [2]; Mus musculus, NIH3T3) | IC50 [3] | IC50 (NIH3T3 [2]; nih3t3) | further results |
| --- | --- | --- | --- | --- |
| Cn1cncc1C(N)(c1ccc(Cl)cc1)c1ccc2c(c1)c(-c1cccc(Cl)c1)cc1nnc(-c3ccccc3)n12 (stereo unspecified) | 304 nM |  |  | inhibition [1]: 60% |
| Cn1cncc1C(N)(c1ccc(Cl)cc1)c1ccc2c(c1)c(-c1cccc(Cl)c1)nc1nnnn12 (stereo in doubt; 43a) [listing 1 of 2 here] |  | 0.6 nM | 10 nM | IC50 [4]: > 1000 nM; Inhibition (NIH3T3 [5]): 66% |
| Cn1cncc1C(N)(c1ccc(Cl)cc1)c1ccc2c(c1)c(-c1cccc(Cl)c1)cc1nnnn12 (stereo in doubt; 24b) [listing 1 of 2 here] |  |  |  | inhibition (NIH3T3 [6]): inactive |
| Cn1cncc1[C@@](N)(c1ccc(Cl)cc1)c1ccc2c(c1)c(-c1cccc(Cl)c1)cc(=O)n2C [TIPIFARNIB] |  | 0.9 nM |  | Metabolism (Homo sapiens): 66%; Inhibition (NIH3T3 [7]): 37% |
| Cn1cncc1C(N)(c1ccc(Cl)cc1)c1ccc2c(c1)c(-c1cccc(Cl)c1)nc1nnnn12 (stereo in doubt; 43) |  | 2.5 nM | 12 nM | IC50 [4]: 461 nM |
| Cn1cncc1C(N)(c1ccc(Cl)cc1)c1ccc2c(c1)c(-c1cccc(Cl)c1)cc1cnnn12 (stereo unspecified) |  |  |  | inhibition [1]: 68% |
| Cn1cncc1C(N)(c1ccc(Cl)cc1)c1ccc2c(c1)c(-c1cccc(Cl)c1)cc1nccn12 (stereo unspecified) | 28 nM | 7 nM |  |  |
| Cn1cncc1C(N)(c1ccc(Cl)cc1)c1ccc2c(c1)c(-c1cccc(Cl)c1)nc1nnnn12 (stereo in doubt; 43b) |  | 22 nM | 108 nM |  |
| Cn1cncc1C(N)(c1ccc(Cl)cc1)c1ccc2c(c1)c(-c1cccc(Cl)c1)nc1nnnn12 (stereo in doubt; 43a) [listing 2 of 2 here] |  |  |  | Metabolism (Homo sapiens): 97% |
| Cc1nnc2cc(-c3cccc(Cl)c3)c3cc(C(N)(c4ccc(Cl)cc4)c4cncn4C)ccc3n12 (stereo unspecified) | 17.5 nM | 1.5 nM |  | inhibition (NIH3T3 [6]): inactive |
| Cn1cncc1C(N)(c1ccc(Cl)cc1)c1ccc2c(c1)c(-c1cccc(Cl)c1)cc1nncn12 (stereo unspecified) |  |  |  | inhibition [8]: 65% |
| Cn1cncc1C(N)(c1ccc(Cl)cc1)c1ccc2c(c1)c(-c1cccc(Cl)c1)cc1nnnn12 (stereo in doubt; 24) |  | 3.5 nM | 55 nM | IC50 [4]: 176 nM |
| Cn1cncc1C(N)(c1ccc(Cl)cc1)c1ccc2c(c1)c(-c1cccc(Cl)c1)cc1nnnn12 (stereo in doubt; 24b) [listing 2 of 2 here] |  | 1.7 nM | 20 nM | IC50 [4]: 81 nM |
| Cn1cncc1C(N)(c1ccc(Cl)cc1)c1ccc2c(c1)c(-c1cccc(Cl)c1)nc1nncn12 (stereo unspecified) | 186 nM | 3 nM |  |  |
| Cn1cncc1C(N)(c1ccc(Cl)cc1)c1ccc2c(c1)c(-c1cccc(Cl)c1)nc1nccn12 (stereo unspecified) | 88 nM | 5 nM |  |  |
| Cn1cncc1C(N)(c1ccc(Cl)cc1)c1ccc2c(c1)c(-c1cccc(Cl)c1)cc1nnnn12 (stereo in doubt; 24a) |  |  | > 500 nM | Inhibition [3]: 36%; Inhibition [9]: 55% |
